In ChEMBL document CHEMBL2331424, “Synthesis and biological evaluation of novel neuroprotective agents for paraquat-induced apoptosis in human neuronal SH-SY5Y cells” (2013):

Key:
[1] = Neuroprotective activity in human SH-SY5Y cells assessed as cell viability after paraquat-induced toxicity at 10 uM incubated for 2 hrs prior to paraquat challenge measured after 24 hrs by MTT assay (reference value: 62.05 +/- 0.47%)
SH-SY5Y [2] = test: Neuroprotective activity in human SH-SY5Y cells assessed as decrease in paraquat-induced nuclear morphological changes incubated for 4 hrs prior to paraquat challenge measured after 24 hrs by Hoechst 33342 staining-based fluorescence microscopic analysis
[3] = Neuroprotective activity in paraquat-stimulated human SH-SY5Y cells assessed as upregulation of Bcl2 expression incubated for 4 hrs prior to paraquat challenge measured after 24 hrs by Western blotting analysis; assay type: functional, cell-based
In short: (§1)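 SH-SY5Y in DMEM/F12 with 10% FBS pre-incubated with compound (0.1-10 μM, 4 h), then paraquat 250 μM. Western blot for caspase-3 and caspase-9 cleavage, Bax, Bcl-2, SOD or GPx, with GAPDH as loading control. HRP secondary antibodies and ECL detection, bands quantified. ≥3 independent experiments in duplicate; ANOVA with Dunnett's test.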

[4] = Neuroprotective activity in paraquat-stimulated human SH-SY5Y cells assessed as upregulation of GPx expression incubated for 4 hrs prior to paraquat challenge measured after 24 hrs by Western blotting analysis; assay type: functional, cell-based
In short: as §1

SH-SY5Y [5] = test: Neuroprotective activity in human SH-SY5Y cells assessed as decrease in paraquat-induced proteolytic cleavage of procaspase-3 incubated for 4 hrs prior to paraquat challenge measured after 24 hrs by Western blotting analysis; assay type: functional, cell-based
In short: as §1

[6] = Neuroprotective activity in paraquat-stimulated human SH-SY5Y cells assessed as upregulation of SOD expression incubated for 4 hrs prior to paraquat challenge measured after 24 hrs by Western blotting analysis; assay type: functional, cell-based
In short: as §1

SH-SY5Y [7] = test: Neuroprotective activity in human SH-SY5Y cells assessed as decrease in paraquat-induced intracellular ROS level incubated for 4 hrs prior to paraquat challenge measured after 2 hrs by fluorescence microscopic analysis
[8] = Neuroprotective activity in paraquat-stimulated human SH-SY5Y cells assessed as downregulation of Bax expression incubated for 4 hrs prior to paraquat challenge measured after 24 hrs by Western blotting analysis; assay type: functional, cell-based
In short: as §1

SH-SY5Y [9] = test: Neuroprotective activity in human SH-SY5Y cells assessed as decrease in paraquat-induced proteolytic cleavage of procaspase-9 incubated for 4 hrs prior to paraquat challenge measured after 24 hrs by Western blotting analysis; assay type: functional, cell-based
In short: as §1

[10] = target: T1, Prostaglandin G/H synthase 2 (Homo sapiens) (UniProt P35354); test: Ratio of resveratrol IC50 to compound IC50 for inhibition of prostaglandin H-2 synthase (unknown origin)
T1 sequence (whole entry): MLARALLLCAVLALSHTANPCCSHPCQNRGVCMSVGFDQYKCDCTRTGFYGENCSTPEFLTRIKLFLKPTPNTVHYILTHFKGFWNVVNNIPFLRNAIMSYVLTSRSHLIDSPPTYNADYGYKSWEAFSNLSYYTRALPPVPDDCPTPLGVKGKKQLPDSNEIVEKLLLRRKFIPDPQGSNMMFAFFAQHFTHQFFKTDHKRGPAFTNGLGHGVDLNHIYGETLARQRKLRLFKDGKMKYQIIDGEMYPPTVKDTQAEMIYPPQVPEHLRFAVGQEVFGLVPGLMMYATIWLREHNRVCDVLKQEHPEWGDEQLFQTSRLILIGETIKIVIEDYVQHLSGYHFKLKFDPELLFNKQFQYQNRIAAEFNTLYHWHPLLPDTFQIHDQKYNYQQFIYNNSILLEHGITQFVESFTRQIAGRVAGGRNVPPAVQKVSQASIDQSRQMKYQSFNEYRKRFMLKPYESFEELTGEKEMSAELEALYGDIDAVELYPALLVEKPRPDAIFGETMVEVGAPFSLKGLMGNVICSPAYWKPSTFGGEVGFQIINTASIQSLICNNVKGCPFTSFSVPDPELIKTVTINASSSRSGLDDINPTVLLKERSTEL

With `Oc1ccc(CC2=C(c3cc(O)cc(O)c3)C(c3ccc(O)cc3)c3c(O)cc(O)cc32)cc1` (configuration not stated) the viability at 10 µM [1] was 89.6%, the Activity (SH-SY5Y [2]) was “Dose-dependent effect” and the Activity [3] was “Dose-dependent effect”. The Activity [4] was “Dose-dependent effect”, the Activity (SH-SY5Y [5]) was “Dose-dependent effect” and the Activity [6] was “Dose-dependent effect”. The Activity (SH-SY5Y [7]) was “Dose-dependent effect”, the Activity [8] was “Dose-dependent effect” and the Activity (SH-SY5Y [9]) was “Dose-dependent effect”.
With `Oc1ccc(/C=C2/c3cc(O)cc(O)c3[C@@H](c3ccc(O)cc3)[C@@H]2c2cc(O)cc(O)c2)cc1` (racemic) the viability at 10 µM [1] was 57.9%.
`COc1ccc(/C=C2/c3cc(OC)cc(OC)c3[C@@H](c3ccccc3)[C@@H]2c2cc(OC)cc(OC)c2)cc1` gave a viability at 10 µM [1] of 64%.
In the case of `Oc1ccc([C@H]2Oc3cc(O)cc4c3[C@@H]2c2cc(O)cc3c2[C@@H](c2cc(O)cc5c2[C@@H]4[C@H](c2ccc(O)cc2)O5)[C@H](c2ccc(O)cc2)O3)cc1`, the Ratio IC50 [10] is reported as 3.
In the case of `COc1ccc(CSC2c3cc(OC)cc(OC)c3[C@@H](c3ccccc3)[C@@H]2c2cc(OC)cc(OC)c2)cc1` (some centres not stated), the viability at 10 µM [1] is reported as 60.6%.
`COc1ccc(C2C(c3cc(OC)cc(OC)c3)=Cc3cc(OC)cc(OC)c32)cc1` (configuration not stated) gave a viability at 10 µM [1] of 58.6%.
Work on `Oc1ccc([C@@H]2c3c(O)cc(O)cc3[C@H]3[C@H](c4ccccc4)c4c(O)cc(O)cc4[C@@H]23)cc1` yielded a viability at 10 µM [1] of 77.2%.
Work on `Oc1ccc([C@@H]2c3c(O)cc(O)cc3[C@H]3[C@H](c4ccc(O)cc4)c4c(O)cc(O)cc4[C@@H]23)cc1` (racemic) [PALLIDOL] yielded a viability at 10 µM [1] of 72.4%.
In the case of `Oc1ccc(/C=C/c2cc(O)cc(O)c2)cc1` [RESVERATROL], the viability at 10 µM [1] is reported as 66.3%.
In the case of `C=C1c2cc(OC)cc(OC)c2[C@@H](c2ccc(OC)cc2)[C@@H]1c1cc(OC)cc(OC)c1`, the viability at 10 µM [1] is reported as 58.2%.
In the case of `COc1ccc(/C=C2\c3cc(OC)cc(OC)c3[C@@H](c3ccc(OC)cc3)[C@@H]2c2cc(OC)cc(OC)c2)cc1`, the viability at 10 µM [1] is reported as 63.6%.
With `COc1ccc(/C=C2/c3cc(OC)cc(OC)c3[C@@H](c3ccc(OC)cc3)[C@@H]2c2cc(OC)cc(OC)c2)cc1` the viability at 10 µM [1] was 62.4%.
With `COc1ccc(CSC2c3cc(OC)cc(OC)c3[C@@H](c3ccc(OC)cc3)[C@@H]2c2cc(OC)cc(OC)c2)cc1` (some centres not stated) the viability at 10 µM [1] was 65.2%.
In the case of `COc1ccc([C@@H]2c3c(OC)cc(OC)cc3[C@H]3[C@H](c4ccc(OC)cc4)c4c(OC)cc(OC)cc4[C@@H]23)cc1`, the viability at 10 µM [1] is reported as 63.6%.
For `COc1cc(OC)cc([C@@H]2C(O)c3cc(OC)cc(OC)c3[C@H]2c2ccccc2)c1` (relative stereo), the viability at 10 µM [1] was 63.9%.
With `COc1ccc(CC2=C(c3cc(OC)cc(OC)c3)[C@@H](c3ccc(OC)cc3)c3c(OC)cc(OC)cc32)cc1` the viability at 10 µM [1] was 61.4%.
`Oc1ccc(CC2=C(c3cc(O)cc(O)c3)C(c3ccccc3)c3c(O)cc(O)cc32)cc1` (configuration not stated) showed a viability at 10 µM [1] of 82.9%.
For `COc1ccc([C@@H]2c3c(OC)cc(OC)cc3C(O)[C@H]2c2cc(OC)cc(OC)c2)cc1` (relative stereo), the viability at 10 µM [1] was 59%.
`COc1cc(OC)cc([C@@H]2C(=O)c3cc(OC)cc(OC)c3[C@H]2c2ccccc2)c1` (single isomer, unassigned) showed a viability at 10 µM [1] of 65%.
In the case of `COc1ccc(/C=C2\c3cc(OC)cc(OC)c3[C@@H](c3ccccc3)[C@@H]2c2cc(OC)cc(OC)c2)cc1`, the viability at 10 µM [1] is reported as 65.3%.
`O=C1c2cc(O)cc(O)c2[C@@H](c2ccccc2)[C@@H]1c1cc(O)cc(O)c1` gave a viability at 10 µM [1] of 65%.
Work on `O=C1c2cc(O)cc(O)c2[C@@H](c2ccc(O)cc2)[C@@H]1c1cc(O)cc(O)c1` [ISOPAUCIFLORAL F] yielded a viability at 10 µM [1] of 58.5%.
`COc1ccc([C@@H]2c3c(OC)cc(OC)cc3C(=O)[C@H]2c2cc(OC)cc(OC)c2)cc1` (relative stereo) showed a viability at 10 µM [1] of 59.9%.
Work on `COc1ccc(C2C(c3cc(OC)cc(OC)c3)=C(C)c3cc(OC)cc(OC)c32)cc1` (configuration not stated) yielded a viability at 10 µM [1] of 55.8%.
